# Test results reported in ChEMBL document CHEMBL4138113, “Novel propanamides as fatty acid amide hydrolase inhibitors” (Eur J Med Chem, 2017).
# Activity calls are given as the source filed them.
# Experiments:
# [1] = biological target: T1, Prostaglandin G/H synthase 1 (Ovis aries) (UniProt P05979); assay: Inhibition of ovine COX1 using arachidonic acid as substrate after 5 mins
# T1 sequence (whole entry): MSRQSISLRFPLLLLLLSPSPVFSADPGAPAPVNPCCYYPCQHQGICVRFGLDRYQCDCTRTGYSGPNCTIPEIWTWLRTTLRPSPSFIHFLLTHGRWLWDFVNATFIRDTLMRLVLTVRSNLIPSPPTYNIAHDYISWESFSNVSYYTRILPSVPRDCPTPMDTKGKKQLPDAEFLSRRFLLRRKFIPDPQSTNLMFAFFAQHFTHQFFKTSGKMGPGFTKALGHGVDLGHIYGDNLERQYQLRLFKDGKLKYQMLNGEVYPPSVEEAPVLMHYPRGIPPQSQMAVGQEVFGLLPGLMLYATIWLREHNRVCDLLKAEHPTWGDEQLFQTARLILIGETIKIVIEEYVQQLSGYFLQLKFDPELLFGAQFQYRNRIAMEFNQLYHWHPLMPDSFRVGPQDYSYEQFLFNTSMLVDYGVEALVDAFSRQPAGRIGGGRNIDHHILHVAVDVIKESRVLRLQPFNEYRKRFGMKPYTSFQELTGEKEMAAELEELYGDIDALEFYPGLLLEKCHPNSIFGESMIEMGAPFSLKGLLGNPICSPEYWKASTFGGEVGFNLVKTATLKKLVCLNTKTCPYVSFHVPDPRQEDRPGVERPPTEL
# In short: (§1)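 Oxygen-electrode assay at room temperature in 0.1 M Tris-HCl, pH 7.4, with 1 µM haematin, 2 mM phenol, 5 mM EDTA and 10 µM (final) arachidonic acid or 2-AG. Compound in EtOH was added and a 5 min baseline recorded. The reaction was started with ovine COX-1 or human recombinant COX-2 (200 U), and oxygen consumption was read in 10 s blocks. Means ± SEM, n = 3-4.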
# [2] = biological target: T2, Fatty-acid amide hydrolase 1 (Rattus norvegicus) (UniProt P97612); assay: Reversible inhibition of rat brain FAAH at 0.2 to 2 uM using [3H]AEA as substrate preincubated for 60 mins followed by substrate addition by liquid scintillation counting analysis
# T2 sequence (whole entry): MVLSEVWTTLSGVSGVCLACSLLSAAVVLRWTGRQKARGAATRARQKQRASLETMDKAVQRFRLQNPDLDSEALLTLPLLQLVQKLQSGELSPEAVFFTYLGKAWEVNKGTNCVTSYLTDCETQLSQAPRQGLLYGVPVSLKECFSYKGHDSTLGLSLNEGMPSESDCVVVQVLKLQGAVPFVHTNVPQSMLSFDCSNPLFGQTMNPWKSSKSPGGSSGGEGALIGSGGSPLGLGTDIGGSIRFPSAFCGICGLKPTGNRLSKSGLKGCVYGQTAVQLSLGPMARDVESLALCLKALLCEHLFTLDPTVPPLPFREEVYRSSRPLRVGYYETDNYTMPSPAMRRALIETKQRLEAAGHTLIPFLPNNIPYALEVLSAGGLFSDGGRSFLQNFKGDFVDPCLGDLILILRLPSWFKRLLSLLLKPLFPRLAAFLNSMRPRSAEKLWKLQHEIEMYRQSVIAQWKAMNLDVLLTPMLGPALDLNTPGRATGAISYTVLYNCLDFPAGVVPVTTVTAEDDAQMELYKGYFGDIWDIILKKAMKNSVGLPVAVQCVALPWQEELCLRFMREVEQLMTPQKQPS
# In short: (§2)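 Rat brain homogenate at 20-fold normal strength was preincubated with vehicle or compound for 60 min, then diluted 20-fold and assayed with [3H]AEA for 10 min at 37 °C. In parallel, compound was added to vehicle-preincubated aliquots at the post-dilution free concentrations and at the undiluted final concentrations. Tritium was counted after charcoal separation.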
# [3] = biological target: T3, Fatty-acid amide hydrolase 1 (Mus musculus) (UniProt O08914); assay: Inhibition of B6CBAF1/J mouse brain FAAH using [3H]AEA as substrate after 10 mins in presence of N-(3-Chloropyridin-2-yl)-2-(4-((2-(trifluoromethyl)pyridin-4-yl)amino)phenyl)propanamide by Dixon plot analysis
# T3 sequence (whole entry): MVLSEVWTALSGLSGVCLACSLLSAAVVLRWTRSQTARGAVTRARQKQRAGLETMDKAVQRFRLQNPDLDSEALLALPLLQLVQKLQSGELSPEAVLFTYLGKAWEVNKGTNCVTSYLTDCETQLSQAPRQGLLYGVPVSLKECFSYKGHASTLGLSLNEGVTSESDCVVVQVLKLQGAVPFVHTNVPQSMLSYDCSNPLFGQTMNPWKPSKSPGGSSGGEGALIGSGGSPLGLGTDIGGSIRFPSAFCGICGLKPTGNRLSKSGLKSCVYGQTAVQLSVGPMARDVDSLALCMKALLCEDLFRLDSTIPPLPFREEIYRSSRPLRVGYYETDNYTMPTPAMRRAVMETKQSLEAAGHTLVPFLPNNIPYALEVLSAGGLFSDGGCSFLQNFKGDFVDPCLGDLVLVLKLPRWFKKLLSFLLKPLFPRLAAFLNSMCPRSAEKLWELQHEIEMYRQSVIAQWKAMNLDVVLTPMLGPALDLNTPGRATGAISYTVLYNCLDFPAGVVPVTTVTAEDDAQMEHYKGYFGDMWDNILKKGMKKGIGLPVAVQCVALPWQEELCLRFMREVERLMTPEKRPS
# In short: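 Kinetic study in brain homogenate from male B6CBAF1/J mice (0.3 µg protein per assay). [3H]AEA hydrolysis ran for 10 min at 37 °C in Tris-EDTA buffer, pH 7.4, with the AEA:fatty acid-free BSA ratio held at 1:~4.5. Products were separated on charcoal and counted by scintillation. Competitive, mixed-type and non-competitive fits were compared by Akaike's criterion.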
# [4] = biological target: T4, Fatty-acid amide hydrolase 1 (Rattus norvegicus, UniProt P97612); assay: Noncompetitive inhibition of rat brain FAAH using [3H]AEA as substrate after 10 mins by Dixon plot analysis
# T4 sequence (P97612 whole entry): T2 sequence (whole entry)
# In short: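 Kinetic study in rat brain homogenate (1 µg protein per assay). [3H]AEA hydrolysis ran for 10 min at 37 °C in Tris-EDTA buffer, pH 7.4, with the AEA:fatty acid-free BSA ratio held at 1:~4.5 across substrate levels. Radioactivity was measured by charcoal separation and scintillation counting. Data were fitted to competitive, mixed-type and non-competitive models, and the best model was chosen by Akaike's criterion.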
# [5] = biological target: T1, Prostaglandin G/H synthase 1 (Ovis aries); assay: Inhibition of recombinant ovine COX1 at 100 uM using arachidonic acid as substrate after 5 mins; in short: as §1
# [6] = biological target: T2, Fatty-acid amide hydrolase 1 (Rattus norvegicus); assay: Reversible inhibition of rat brain FAAH at 0.03 to 1 uM using [3H]AEA as substrate preincubated for 60 mins followed by substrate addition by liquid scintillation counting analysis; in short: as §2
# [7] = biological target: T2, Fatty-acid amide hydrolase 1 (Rattus norvegicus); assay: Inhibition of rat brain FAAH using [3H]AEA as substrate after 10 mins in presence of N-(3-Methylpyridin-2-yl)-2-(4-((2-(trifluoromethyl)pyridin-4-yl)amino)phenyl)propanamide by liquid scintillation counting analysis
# In short: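 Rat (Wistar or Sprague-Dawley) brain homogenate without cerebella, washed and pre-incubated 15 min at 37 °C to clear endogenous substrate. Compound (in ethanol or DMSO) was mixed with 1 µg protein on ice in 10 mM Tris-HCl, 1 mM EDTA, pH 7.4. Reaction used 0.5 µM [3H]AEA with fatty acid-free BSA for 10 min at 37 °C. It was stopped with charcoal/HCl, and supernatant tritium was counted. ≥5 half-log concentrations, ≥3 experiments; maximum inhibition = 100 − fitted bottom.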
inhibition [1],inhibition [2],inhibition [3],Ki [4],inhibition [5],inhibition [6],inhibition [7],Compound
inactive,Active,Active,,,,,Cc1cccnc1NC(=O)C(C)c1ccc(Nc2ccnc(C(F)(F)F)c2)cc1 (configuration not stated)
,,,110 nM,Active,Active,Active,CC(C(=O)Nc1ncccc1Cl)c1ccc(Nc2ccnc(C(F)(F)F)c2)cc1 (configuration not stated)
